Each structure is given as a SMILES string.

Format in all cases: functional, cell-based
One assay has as its system HL-60. Nature of the assay: Cytostatic activity against human HL60 cells after 24 hrs by colorimetric microculture assay. As to conditions: HL-60, 24 h. Put shortly:
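MTT assay: HL-60 cells seeded at 10⁴ per well, grown 24 h in culture medium, then exposed at 37 °C for 24 h to varying doses of compounds dissolved in DMSO, with DMSO controls. Absorbance read at 595 nm. Viability taken as treated over control absorbance. IC50 derived from concentration-effect curves; means of three experiments with standard deviation.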

Another assay deals with HeLa. Nature of the assay: Cytostatic activity against human HeLa 229 cells after 48 hrs by colorimetric microculture assay. A digest of the protocol: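 HeLa-229 cells plated at 4 × 10³ per well and cultured 24 h before treatment at 37 °C for 48 h with varying doses in DMSO, DMSO controls included. MTT colour measured at 595 nm. Percent viability relative to control; IC50 from concentration-effect curves. Mean of three experiments, SD given.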

A further assay concerns MCF7. Put plainly: Cytostatic activity against human MCF7 cells after 96 hrs by colorimetric microculture assay. As to conditions: MCF7, 96 h. A digest of the protocol: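 MCF-7 cells at 10⁴ per well, preincubated 24 h, then treated at 37 °C for 96 h with varying doses dissolved in DMSO alongside DMSO controls. Read-out: MTT colorimetry at 595 nm, viability as a fraction of control absorbance. IC50 fitted from concentration-effect curves; three experiments, mean with standard deviation.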

For `OC[C@@H](O)[C@H]1O[C@@H](n2cnc3c(Cl)ncnc32)[C@H](O)[C@@H]1O`, the IC50 in the assay on HL-60, with HeLa and with MCF7 was > 100 µM throughout.

Turning to `OC[C@@H](O)[C@H]1O[C@@H](n2cnc3c(Cl)nc(Cl)nc32)[C@H](O)[C@@H]1O`, the IC50 in the assay with HL-60 is > 100 µM; in the assay with HeLa, 47.1 µM; in the assay with MCF7 it was 54.2 µM.

Consider `Nc1ncnc2c1ncn2[C@@H]1O[C@H]([C@H](O)CO)[C@@H](O)[C@H]1O`, for which the half-maximal inhibitory concentration (IC50) in the assay on HL-60, in the assay with HeLa and in the assay on MCF7 was > 100 µM throughout.

`Nc1nc(Cl)nc2c1ncn2[C@@H]1O[C@H]([C@H](O)CO)[C@@H](O)[C@H]1O`: the concentration for half-maximal inhibition (IC50) in the assay with HL-60, with HeLa and in the assay with MCF7 was > 100 µM each time.

For the compound `CNc1ncnc2c1ncn2[C@@H]1O[C@H]([C@H](O)CO)[C@@H](O)[C@H]1O`, the IC50 in the assay with HL-60, with HeLa and in the assay with MCF7 was > 100 µM in each case.

With `CNc1nc(Cl)nc2c1ncn2[C@@H]1O[C@H]([C@H](O)CO)[C@@H](O)[C@H]1O`, the IC50 with HL-60, in the assay with HeLa and with MCF7 was > 100 µM each time.

Consider `OC[C@@H](O)[C@H]1O[C@@H](n2cnc3c(-c4ccccc4)ncnc32)[C@H](O)[C@@H]1O`, for which the IC50 with HL-60, in the assay with HeLa and in the assay on MCF7 was > 100 µM each time.

`CCOc1nc(Cl)nc2c1ncn2[C@@H]1O[C@H]([C@H](O)CO)[C@@H](O)[C@H]1O`: the IC50 in the assay on HL-60, in the assay with HeLa and with MCF7 was > 100 µM each time.

As to `CC(=O)OC[C@@H](OC(C)=O)[C@H]1O[C@@H](n2cnc3c(Cl)ncnc32)[C@H](OC(C)=O)[C@@H]1OC(C)=O`, the 50% inhibitory concentration (IC50) is 79.3 µM in the assay with HL-60, > 100 µM in the assay with HeLa and > 100 µM in the assay with MCF7.

Take `CC(=O)OC[C@@H](OC(C)=O)[C@H]1O[C@@H](n2cnc3c(-c4ccccc4)ncnc32)[C@H](OC(C)=O)[C@@H]1OC(C)=O`: the half-maximal inhibitory concentration (IC50) with HL-60, in the assay on HeLa and with MCF7 was > 100 µM throughout.

On to `CC(=O)OC[C@@H](OC(C)=O)[C@H]1O[C@@H](n2cnc3c(Cl)nc(Cl)nc32)[C@H](OC(C)=O)[C@@H]1OC(C)=O`, for which the IC50 was determined as 16.1 µM with HL-60, 24.2 µM with HeLa and 22.4 µM in the assay on MCF7.

Turning to `CC(=O)O[C@H]1[C@@H](OC(C)=O)[C@H](n2cnc3c(Cl)nc(Cl)nc32)O[C@@H]1[C@H](O)CO`, the IC50 in the assay on HL-60 worked out at 45 µM; in the assay on HeLa, 36.3 µM; in the assay with MCF7, 36.3 µM.

For the compound `CC(=O)OC[C@@H](OC(C)=O)[C@H]1O[C@@H](n2cnc3c(N)nc(Cl)nc32)[C@H](OC(C)=O)[C@@H]1OC(C)=O`, the IC50 in the assay on HL-60, in the assay on HeLa and in the assay on MCF7 was > 100 µM each time.

By IC50 is commonly meant the concentration that gives 50% inhibition.
